This is an account of results in ChEMBL document CHEMBL4834419 (J Med Chem, 2021).

Molecules are shown by their SMILES.

Series [1] deals with T1, Retinoic acid receptor RXR-alpha (Homo sapiens) (UniProt P19793).
T1 sequence (whole entry): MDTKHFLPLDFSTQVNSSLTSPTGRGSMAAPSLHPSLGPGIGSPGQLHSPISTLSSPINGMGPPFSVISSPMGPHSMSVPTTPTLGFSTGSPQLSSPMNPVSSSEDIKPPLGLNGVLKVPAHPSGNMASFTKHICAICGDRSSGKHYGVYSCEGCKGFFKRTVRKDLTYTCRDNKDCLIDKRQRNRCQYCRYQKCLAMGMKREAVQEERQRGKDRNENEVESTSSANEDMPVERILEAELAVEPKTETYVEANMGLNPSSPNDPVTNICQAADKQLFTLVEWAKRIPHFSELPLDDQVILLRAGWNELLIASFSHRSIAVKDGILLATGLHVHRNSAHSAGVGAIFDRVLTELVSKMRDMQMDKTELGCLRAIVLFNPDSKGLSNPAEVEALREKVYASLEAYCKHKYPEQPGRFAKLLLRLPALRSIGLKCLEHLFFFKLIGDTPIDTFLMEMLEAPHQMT
The series can be described thus: Agonist activity against human RXRalpha in human HEK293T cells co-expressing pFR/pRL-Luc assessed as receptor activation at 10 uM incubated for 14 to 16 hrs by hybrid reporter gene assay relative to bexarotene. It is filed as cell-based. Particulars: filed as agonist, time 14-16 hrs. The method, boiled down:
(§1)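 Gal4 hybrid reporter assay in HEK293T cells, seeded 24 h before transfection (Lipofectamine LTX, Opti-MEM) with pFR-Luc, pRL-SV40 and pFA-CMV plasmid carrying the hinge region and LBD of the human receptor. After 5 h, compound added in 0.1% DMSO, with 0.1% DMSO alone as untreated control. Dual-Glo luciferase read after 14−16 h; firefly/renilla normalized; duplicates, ≥2 independent experiments.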

In series [2] the target is T2, Retinoic acid receptor alpha (Homo sapiens) (UniProt P10276).
T2 sequence (whole entry): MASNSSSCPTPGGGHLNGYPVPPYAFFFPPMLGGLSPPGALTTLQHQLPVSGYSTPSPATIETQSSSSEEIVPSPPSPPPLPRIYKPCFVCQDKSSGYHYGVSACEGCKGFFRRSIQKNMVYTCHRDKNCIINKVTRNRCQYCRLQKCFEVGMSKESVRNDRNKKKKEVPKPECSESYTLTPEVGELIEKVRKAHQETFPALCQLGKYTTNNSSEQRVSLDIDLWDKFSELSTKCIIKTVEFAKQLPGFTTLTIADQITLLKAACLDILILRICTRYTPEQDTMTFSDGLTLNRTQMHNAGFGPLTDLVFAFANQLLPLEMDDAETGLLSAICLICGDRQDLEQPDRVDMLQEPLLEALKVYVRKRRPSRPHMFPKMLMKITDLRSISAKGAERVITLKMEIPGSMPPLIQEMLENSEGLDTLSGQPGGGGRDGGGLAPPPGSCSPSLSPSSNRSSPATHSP
The series can be described thus: Agonist activity against human RARalpha in human HEK293T cells co-expressing pFR/pRL-Luc assessed as receptor activation at 10 uM incubated for 14 to 16 hrs by hybrid reporter gene assay relative to bexarotene. Particulars: filed as agonist, time 14-16 hrs. It is filed as cell-based. The method, boiled down: as §1
In general terms: A reporter such as luciferase makes a cellular process visible.

The nature of series [3]: Cmax in mouse at 10 mg/kg, po. It is filed as ADME, organism-based. More on the design: route oral, dose 10 mg/kg. Particulars: in vivo. The gist of the method: (§2)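 Mice, n = 3, received a single oral dose of 10 mg/kg in water with 1% hydroxypropyl methylcellulose/Tween 80 (99:1). Tail-vein blood was drawn at 30 and 60 min and tissue collected at 3 h. Compound was quantified by LC−MS and PK derived by noncompartmental analysis.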

For series [4], the target named is T3, Peroxisome proliferator-activated receptor gamma (Homo sapiens) (UniProt P37231).
T3 sequence (whole entry): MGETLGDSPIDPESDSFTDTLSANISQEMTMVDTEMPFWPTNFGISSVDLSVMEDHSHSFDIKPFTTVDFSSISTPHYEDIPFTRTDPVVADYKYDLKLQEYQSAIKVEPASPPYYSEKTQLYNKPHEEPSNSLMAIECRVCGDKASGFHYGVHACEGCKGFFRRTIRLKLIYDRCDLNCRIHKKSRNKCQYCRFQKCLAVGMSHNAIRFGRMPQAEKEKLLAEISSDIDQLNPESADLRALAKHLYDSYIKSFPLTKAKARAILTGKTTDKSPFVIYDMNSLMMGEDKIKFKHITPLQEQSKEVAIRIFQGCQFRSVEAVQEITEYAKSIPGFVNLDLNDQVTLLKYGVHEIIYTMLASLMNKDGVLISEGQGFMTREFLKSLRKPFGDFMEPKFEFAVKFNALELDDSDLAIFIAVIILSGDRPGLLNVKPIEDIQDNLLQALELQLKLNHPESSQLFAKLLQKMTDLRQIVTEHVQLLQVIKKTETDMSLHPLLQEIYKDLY
The series can be described thus: Agonist activity against human PPARgamma in human HEK293T cells co-expressing pFR/pRL-Luc assessed as receptor activation at 10 uM incubated for 14 to 16 hrs by hybrid reporter gene assay relative to bexarotene. It is filed as cell-based. Particulars: filed as agonist, time 14-16 hrs. The method, boiled down: as §1

Series [5] has as its system HepG2. The series can be described thus: Cytotoxicity against human HepG2 cells assessed as reduction in cell viability incubated for 48 hrs by WST-1 assay. As to conditions: HepG2, 48 h. Background: Tetrazolium dyes change colour on reduction, which living cells bring about.
Series [6] can be described thus: Plasma concentration in mouse at 10 mg/kg, po measure after 3 hrs. It is filed as ADME, organism-based. The gist of the method: as §2
Series [7] addresses T4, Peroxisome proliferator-activated receptor delta (Homo sapiens) (UniProt Q03181).
T4 sequence (whole entry): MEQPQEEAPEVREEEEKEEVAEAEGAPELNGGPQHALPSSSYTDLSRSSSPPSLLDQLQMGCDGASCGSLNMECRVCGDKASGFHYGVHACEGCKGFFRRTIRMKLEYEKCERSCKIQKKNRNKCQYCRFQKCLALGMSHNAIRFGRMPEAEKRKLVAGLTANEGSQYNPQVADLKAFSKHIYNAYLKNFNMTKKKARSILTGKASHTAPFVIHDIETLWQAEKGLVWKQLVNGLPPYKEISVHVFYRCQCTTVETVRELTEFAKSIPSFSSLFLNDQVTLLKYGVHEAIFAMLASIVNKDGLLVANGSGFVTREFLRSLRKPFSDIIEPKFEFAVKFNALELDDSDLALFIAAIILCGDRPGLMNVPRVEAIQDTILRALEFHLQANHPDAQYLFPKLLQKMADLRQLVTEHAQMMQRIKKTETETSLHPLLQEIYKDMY
Nature of the series: Agonist activity against human PPARdelta in human HEK293T cells co-expressing pFR/pRL-Luc assessed as receptor activation at 10 uM incubated for 14 to 16 hrs by hybrid reporter gene assay relative to bexarotene. It is filed as cell-based. Particulars: filed as agonist, time 14-16 hrs. The method, boiled down:
as §1

One may read the Cmax as the peak of the concentration-time curve. The term IC50 denotes the point on the concentration scale where inhibition reaches its midpoint. Turning to `O=C(O)CCCc1cc(-c2cc(Cl)cc(Cl)c2)n(-c2ccccc2)n1`, the Activity was 21% in series [1], 1% in series [2], 2% in series [4] and 1% in series [7]. For the same molecule, the Cmax in series [3] amounted to 35000 ng/mL. For the same molecule, in series [5], the concentration for half-maximal inhibition (IC50) was more than 100 µM. This molecule gave a concentration at 3 h in series [6] of 35000 ng/mL.
